Data from PubChem BioAssay.
Inconclusive results are not listed. Calls of active or inactive are those of the source.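 Rule for the calls, unless noted: active = RAM network inhibition above 8.4% in each of two replicates, 3 SD over the compound average; inconclusive = above 8.4% inhibition in only one replicate; inactive = 8.4% inhibition or less in each replicate.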

Tests used:
[1] = OD615 S. cerevisiae growth inhibition, permissive medium, pilot counter-assay, permissive growth control for S. cerevisiae lifespan shortening project (AID 705;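 active = growth inhibition above 25% in both replicates, a cutoff set 3 SD above the mean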); details: OD615, 24 h, at 10 µM, active compounds read high
Procedure, shortened: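 assay system = Saccharomyces cerevisiae strain carrying genetically modified DeaD replicative-lifespan system | technique = absorbance (optical density) at 615 nm | buffer or medium = permissive raffinose/galactose medium | timing = cells pre-grown 4 h, then 24 h compound exposure, 30 °C humidified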

[2] = Restrictive medium S. cerevisiae growth inhibition, OD615, pilot screen of yeast lifespan reduction project, restrictive growth control (AID 706;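 active = growth inhibition above a set limit, 3 SD over mean compound inhibition, in both replicates, cut at about 43% in these data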;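 note: modified DeaD lifespan yeast strain shifted to restrictive glucose medium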); details: OD615, 48 h, at 10 µM, active compounds read high
Procedure, shortened: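 System: modified S. cerevisiae. Buffer or medium: CSMM-D glucose medium. Incubation: 4 h pre-growth plus 48 h compound exposure, 30 °C. Detection: absorbance (optical density) measured at 615 nm.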

[3] = viability gain of MRP-1-high H69AR cells under doxorubicin, pilot screen, MRP-1 activator project, CellTiter-Glo, duplicate (AID 807;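 active = viability increase at or above a cutoff of the median across tested compounds plus 3 SD, cut at about 8.5% in these data, passing the limit was not always enough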;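 note: compound pretreatment 18-22 h then 72 h combined with doxorubicin; 0% = doxorubicin alone and 100% = vehicle without doxorubicin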); details: H69AR viability with doxorubicin, CellTiter-Glo luminescence; at 10 µM; active compounds read high
[4] = growth suppression of beta-catenin knockout HCT116, pilot screen, human colon tumor cells (AID 823;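 active = cell viability at or below a set limit in both duplicate runs, the limit being the all-compound median minus 4 SD, cut at about 23% in these data, passing the limit was not always enough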;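 note: 0% = wells killed by 20 µM Hyamine and 100% = untreated DMSO cell wells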); details: CellTiter-Glo, 60 h, at 10 µM, active compounds read low
[5] = growth suppression of PTEN-deleted HCT116, pilot screen, cell-based, HCT116 clonal line, CellTiter-Glo (AID 824;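 active = viability at or below 27.92% in each of two runs, the all-compound median minus 4 SD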;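 note: 0% = 20 µM Hyamine control and 100% = vehicle cell control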); details: 60 h, at 10 µM, active compounds read low
[6] = inhibitors of the yeast RAM network, pilot screen, dse1pr::URA3 reporter, 5-FOA selection (AID 869;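 active = inhibition over a set limit, the all-compound mean plus 3 SD, in both replicate runs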;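 note: 0% = DMSO wells with no growth and 100% = 10 µM 1-NA-PP1 with full growth; RAM network block rescues cells from 5-FOA so hits raise OD615 growth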); details: S. cerevisiae dse1pr::URA3 5-FOA growth, OD615, 2 d; at 10 µM; active compounds read high; strain carries analog-sensitive mutant Cbk1 kinase
[7] = RAM signaling pathway blockade in yeast – S. cerevisiae, Pdr1DBD-CYC8 efflux-inhibited sensitized strain, primary screen (AID 1298);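 note: 0% = DMSO untreated cells without growth and 100% = 10 µM 1-NA-PP1 full growth; higher means more yeast growth rescued from 5-FOA killing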; details: S. cerevisiae cbk1-as DSE1-URA3 strain, 5-FOA growth OD615, 2 d; at 50 µM; active compounds read high

CC1CCN(c2nc3c(c(=O)[nH]c(=O)n3C)n2Cc2ccccc2Cl)CC1
inactive: growth inhibition [1] -10.2% | growth inhibition [2] -20.9% | viability increase [3] -6.47% | viability [4] 87.6% | viability [5] 72% | inhibition [6] 2.75% | RAM network inhibition [7] 9.67%

O=C1C2CCCN2C(c2ccccc2F)N1c1cccc(Cl)c1 (configuration not stated)
inactive: growth inhibition [1] 1.87% | growth inhibition [2] 1.65% | viability increase [3] -0.32% | viability [4] 97.8% | viability [5] 102% | inhibition [6] -0.43% | RAM network inhibition [7] 1.7%

O=C1c2ccccc2-c2nc3ncnn3c(-c3ccccc3Cl)c21
inactive: growth inhibition [1] -6.53% | growth inhibition [2] -0.65% | viability increase [3] -3.38% | viability [4] 83.3% | viability [5] 76.9% | inhibition [6] 0.39% | RAM network inhibition [7] 0.58%

COc1ccc(Cc2nc(-c3ccc(-n4cccc4)cc3)no2)cc1
inactive: growth inhibition [1] 0.23% | growth inhibition [2] -11.5% | viability increase [3] 3.66% | viability [4] 98.3% | viability [5] 88% | inhibition [6] 3.82% | RAM network inhibition [7] 3.16%

COc1ccc(Nc2ccc3c(c2)=NC2(CCCCC2)[N+]=3[O-])cc1
inactive: growth inhibition [1] -9.92% | growth inhibition [2] -11.8% | viability increase [3] -8.28% | inhibition [6] 4.35% | RAM network inhibition [7] 6.69%
active: viability [4] 2.19% | viability [5] 1.61%

Cc1ccc(C2CC(c3ccccc3C)n3nc(N)nc3N2)cc1 (configuration not stated)
inactive: growth inhibition [1] 0.605% | growth inhibition [2] -2.86% | viability increase [3] -0.57% | viability [4] 84.6% | viability [5] 83% | inhibition [6] 0.77% | RAM network inhibition [7] 4.75%

Cc1ccc(C(=O)CC(C(=O)O)c2cn(CCC#N)c3ccccc23)cc1 (configuration not stated)
inactive: growth inhibition [1] -4% | growth inhibition [2] 3.92% | viability increase [3] -1.96% | viability [4] 98.3% | viability [5] 104% | inhibition [6] 0.735% | RAM network inhibition [7] 3.81%

CC(C)(C)c1ccc(OCC(=O)N2CCN(C=O)CC2)cc1
inactive: growth inhibition [1] -6.68% | growth inhibition [2] -10.2% | viability increase [3] -2.64% | viability [4] 98.1% | viability [5] 100% | inhibition [6] 1.25% | RAM network inhibition [7] 0.67%

O=C(O)CCC(=O)N1CCc2cc(S(=O)(=O)N3CCN(c4ccc(F)cc4)CC3)ccc21
inactive: growth inhibition [1] -4.08% | growth inhibition [2] 6.97% | viability increase [3] -1.31% | viability [4] 97.4% | viability [5] 99% | inhibition [6] 1.94% | RAM network inhibition [7] 4.17%

CC(NC(=O)CSc1ncnc2nc[nH]c12)c1ccccc1 (configuration not stated)
inactive: growth inhibition [1] -15.5% | growth inhibition [2] -5.1% | viability increase [3] -0.99% | viability [4] 99.8% | viability [5] 96% | inhibition [6] 0.755% | RAM network inhibition [7] 0.48%

CN1CCN(S(=O)(=O)c2ccc(-c3ccc(S(=O)(=O)N4CCN(C)CC4)cc3)cc2)CC1
inactive: growth inhibition [1] -23.4% | growth inhibition [2] -19.1% | viability increase [3] 0.84% | viability [4] 96.5% | viability [5] 96.2% | inhibition [6] 0.68% | RAM network inhibition [7] 0.57%

C=COCCn1c(-c2nonc2N)nc2ccccc21
inactive: growth inhibition [1] -6.54% | growth inhibition [2] -3.9% | viability increase [3] -4.61% | viability [4] 82.4% | viability [5] 74.9% | inhibition [6] 1.75% | RAM network inhibition [7] 6.18%

CC(=O)N1CCC(C(=O)Nc2ccccc2)(N(Cc2ccccc2)C(=O)c2cccnc2)CC1
inactive: growth inhibition [1] -2.38% | growth inhibition [2] 4.33% | viability increase [3] -0.15% | viability [4] 95.7% | viability [5] 86.7% | inhibition [6] 1.47% | RAM network inhibition [7] -1.39%

Cn1c(=O)cc(N2CCc3ccccc32)[nH]c1=O
inactive: growth inhibition [1] -11.7% | growth inhibition [2] 2.4% | viability increase [3] 0.37% | viability [4] 90.8% | viability [5] 98.1% | inhibition [6] 1.23% | RAM network inhibition [7] -1.11%

COc1ccc(-c2nc(CS(=O)(=O)CC(=O)Nc3ccc(Cl)cc3)c(C)o2)cc1
inactive: growth inhibition [1] -8.75% | growth inhibition [2] -7.49% | viability increase [3] -2.64% | viability [4] 48.5% | viability [5] 49.6% | inhibition [6] 2.77% | RAM network inhibition [7] 3.02%

CSc1nc2c(c(=O)n1-c1ccc(F)cc1)SCC2
inactive: growth inhibition [1] -9.67% | growth inhibition [2] -24.3% | viability increase [3] -1.07% | viability [4] 102% | viability [5] 93.7% | inhibition [6] 2.19% | RAM network inhibition [7] 4.08%

COc1ccccc1NC(=O)C1=C(C)NC(=O)NC1c1cccc(OC)c1OC (configuration not stated)
inactive: growth inhibition [1] -3.89% | growth inhibition [2] 2.57% | viability increase [3] -2.1% | viability [4] 104% | viability [5] 94.8% | inhibition [6] 0.545% | RAM network inhibition [7] 3.58%

Cc1cc(S(=O)(=O)N2CCN(Cc3ccccc3)CC2)c(C)s1
inactive: growth inhibition [1] -11.6% | growth inhibition [2] 0.51% | viability increase [3] -1.58% | viability [4] 77.1% | viability [5] 81.1% | inhibition [6] 1.35% | RAM network inhibition [7] 4.48%

CCN1CCN(C(=O)c2cc3c(=O)oc4ccc(C)cc4c3s2)CC1
inactive: growth inhibition [1] -12.6% | growth inhibition [2] -16.2% | viability increase [3] -2.18% | viability [4] 102% | viability [5] 93.7% | inhibition [6] 0.905% | RAM network inhibition [7] 1.3%

Cc1nc2ccc3nc(NC(=O)C4COc5ccccc5O4)sc3c2s1 (configuration not stated)
inactive: growth inhibition [1] -10.6% | growth inhibition [2] 0.74% | viability increase [3] -4.93% | viability [4] 86.8% | viability [5] 80.6% | inhibition [6] 1.55% | RAM network inhibition [7] -0.06%

O=C1C(C=NCc2ccco2)=C(O)c2ccccc21
inactive: growth inhibition [1] -0.635% | growth inhibition [2] -1.76% | viability increase [3] -3.09% | viability [4] 82.1% | viability [5] 89.9% | inhibition [6] 0.74% | RAM network inhibition [7] -0.41%

Cc1ccnc(Nc2nc3ccccc3o2)n1
inactive: growth inhibition [1] 2.6% | growth inhibition [2] 24.6% | viability increase [3] -4.36% | viability [4] 62% | viability [5] 57.7% | inhibition [6] 0.905% | RAM network inhibition [7] 4.15%

COc1ccc(OC)c(S(=O)(=O)NCc2cn3c(C)csc3n2)c1
inactive: growth inhibition [1] -10.1% | growth inhibition [2] 5.41% | viability increase [3] -1.77% | viability [4] 103% | viability [5] 96.5% | inhibition [6] 0.045% | RAM network inhibition [7] 5.95%

CN1CCN(CCCNC(=O)c2cc3c(=O)n(C)c4ccccc4c3s2)CC1
inactive: growth inhibition [1] 0.78% | growth inhibition [2] -4.68% | viability increase [3] -7.62% | viability [4] 53.1% | viability [5] 45.6% | inhibition [6] 0.835% | RAM network inhibition [7] 1.14%

O=C(Nc1nc2ccccc2n1CCN1CCCC1)c1ccc(Cl)cc1
inactive: growth inhibition [1] -9.21% | growth inhibition [2] -13.3% | viability increase [3] -7.07% | viability [4] 59.9% | viability [5] 65.7% | inhibition [6] -0.07% | RAM network inhibition [7] 4.6%

COCCN(CCOC)Cc1c(O)ccc2c3c(c(=O)oc12)CCC3
inactive: growth inhibition [1] -1.66% | growth inhibition [2] 7.01% | viability increase [3] -1.42% | viability [4] 99.9% | viability [5] 102% | inhibition [6] -0.65% | RAM network inhibition [7] -0.97%
